Values after ≈ are worked out from the molar mass of the structure shown.
Assays:
Assay type in all cases: functional
Streptococcus pneumoniae [1] = experiment: Antibacterial activity against penicillin-susceptible Streptococcus pneumoniae after overnight incubation by agar dilution method
Method in brief: (§1)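 Agar dilution on Mueller-Hinton agar supplemented with 5% sheep blood. Inoculum 10^4 CFU/spot, incubated overnight at 35°C in ambient air. Test strains were clinical pneumococcal isolates. S. pneumoniae ATCC 49619 was included as the quality control strain in each run. MIC range, MIC50 and MIC90 were reported for each susceptibility category.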

Streptococcus pyogenes [2] = experiment: Antibacterial activity against macrolide-resistant Streptococcus pyogenes harboring erm(A) gene after overnight incubation by agar dilution method
Method in brief: (§2)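 Agar dilution MICs on Mueller-Hinton agar with 5% sheep blood. Inoculum 10^4 CFU/spot, incubated overnight at 35°C in ambient air. Clinical S. pneumoniae or group A streptococcal isolates; resistance genotypes (erm(B), erm(A), mef(A)/mef(E)) were assigned by PCR. S. pneumoniae ATCC 49619 served as QC strain in each run. Range, MIC50 and MIC90 reported per phenotype group.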

Streptococcus pneumoniae [3] = experiment: Antibacterial activity against macrolide-resistant Streptococcus pneumoniae harboring erm(B) gene after overnight incubation by agar dilution method; method in brief: as §2
Streptococcus pneumoniae [4] = experiment: Antibacterial activity against Streptococcus pneumoniae harboring erm(B) gene after overnight incubation by agar dilution method
Method in brief: (§3)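 Clinical isolates collected 1998–2008, with macrolide-resistance genes confirmed by PCR. MICs by agar dilution on Mueller-Hinton agar with 5% sheep blood. Inoculum 10^4 CFU/spot, incubated overnight at 35°C in ambient air. S. pneumoniae ATCC 49619 was the quality-control strain in every run.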

Streptococcus pneumoniae [5] = experiment: Antibacterial activity against quinolone-resistant Streptococcus pneumoniae after overnight incubation by agar dilution method; method in brief: as §1
Streptococcus pneumoniae [6] = experiment: Antibacterial activity against macrolide-resistant Streptococcus pneumoniae harboring mef(A) gene after overnight incubation by agar dilution method; method in brief: as §2
Streptococcus pyogenes [7] = experiment: Antibacterial activity against Streptococcus pyogenes harboring mutation in L4 ribosomal protein after overnight incubation by agar dilution method; method in brief: as §3
Streptococcus pyogenes [8] = experiment: Antibacterial activity against macrolide-susceptible Streptococcus pyogenes after overnight incubation by agar dilution method
Method in brief: (§4)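 Agar dilution on Mueller-Hinton agar supplemented with 5% sheep blood, inoculum 10^4 CFU/spot, read after overnight incubation at 35°C in ambient air. Clinical isolates with defined genotypes; S. pneumoniae ATCC 49619 quality control strain included in each run. MIC50/MIC90 are MICs inhibiting 50% and 90% of isolates.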

Streptococcus pneumoniae [9] = experiment: Antibacterial activity against Streptococcus pneumoniae harboring erm(A) gene after overnight incubation by agar dilution method; method in brief: as §3
Streptococcus pyogenes [10] = experiment: Antibacterial activity against Streptococcus pyogenes harboring erm(B) gene after overnight incubation by agar dilution method; method in brief: as §3
Streptococcus pyogenes [11] = experiment: Antibacterial activity against macrolide-resistant Streptococcus pyogenes harboring erm(B) gene after overnight incubation by agar dilution method; method in brief: as §2
Streptococcus pneumoniae [12] = experiment: Antibacterial activity against Streptococcus pneumoniae harboring mutation in 23S rRNA after overnight incubation by agar dilution method; method in brief: as §3
Streptococcus pyogenes [13] = experiment: Antibacterial activity against Streptococcus pyogenes harboring erm(A) gene after overnight incubation by agar dilution method; method in brief: as §3
Streptococcus pneumoniae [14] = experiment: Antibacterial activity against penicillin-intermediate Streptococcus pneumoniae after overnight incubation by agar dilution method; method in brief: as §4
Streptococcus pyogenes [15] = experiment: Antibacterial activity against Streptococcus pyogenes harboring mef(A) gene after overnight incubation by agar dilution method; method in brief: as §3
Streptococcus pneumoniae [16] = experiment: Antibacterial activity against Streptococcus pneumoniae harboring erm(B) and mef(A) gene after overnight incubation by agar dilution method; method in brief: as §3
Streptococcus pneumoniae [17] = experiment: Antibacterial activity against macrolide-resistant Streptococcus pneumoniae harboring erm(B) and mef(A) gene after overnight incubation by agar dilution method; method in brief: as §2
Streptococcus pneumoniae [18] = experiment: Antibacterial activity against macrolide-susceptible Streptococcus pneumoniae after overnight incubation by agar dilution method; method in brief: as §2
Streptococcus pneumoniae [19] = experiment: Antibacterial activity against quinolone-susceptible Streptococcus pneumoniae after overnight incubation by agar dilution method; method in brief: as §1
Streptococcus pneumoniae [20] = experiment: Antibacterial activity against Streptococcus pneumoniae harboring mef(A) gene after overnight incubation by agar dilution method; method in brief: as §3
Streptococcus pneumoniae [21] = experiment: Antibacterial activity against Streptococcus pneumoniae harboring mutation in L4 ribosomal protein after overnight incubation by agar dilution method; method in brief: as §3
Streptococcus pneumoniae [22] = experiment: Antibacterial activity against penicillin-resistant Streptococcus pneumoniae after overnight incubation by agar dilution method; method in brief: as §1
Streptococcus pneumoniae [23] = experiment: Antibacterial activity against macrolide-resistant Streptococcus pneumoniae harboring mutation in L4 ribosomal protein after overnight incubation by agar dilution method; method in brief: as §2
Streptococcus pyogenes [24] = experiment: Antibacterial activity against macrolide-resistant Streptococcus pyogenes harboring mef(A) gene after overnight incubation by agar dilution method; method in brief: as §2

Compound COc1c(N2C[C@@H]3CCCN[C@@H]3C2)c(F)cc2c(=O)c(C(=O)O)cn(C3CC3)c12 [MOXIFLOXACIN] has an MIC50 (Streptococcus pneumoniae [1]) of 0.5 µg/mL (≈ 1.25 µM), an MIC90 (Streptococcus pneumoniae [1]) of 4 µg/mL (≈ 9.96 µM) and an MIC50 (Streptococcus pyogenes [2]) of 0.25 µg/mL (≈ 0.623 µM). For the same compound, the MIC90 (Streptococcus pyogenes [2]) was 0.25 µg/mL (≈ 0.623 µM), the MIC50 (Streptococcus pneumoniae [3]) was 0.25 µg/mL (≈ 0.623 µM) and the MIC90 (Streptococcus pneumoniae [3]) was 0.5 µg/mL (≈ 1.25 µM). The MIC50 (Streptococcus pneumoniae [4]) was 0.25 µg/mL (≈ 0.623 µM), the MIC90 (Streptococcus pneumoniae [4]) was 0.5 µg/mL (≈ 1.25 µM) and the MIC50 (Streptococcus pneumoniae [5]) was 4 µg/mL (≈ 9.96 µM). It also gave an MIC90 (Streptococcus pneumoniae [5]) of 4 µg/mL (≈ 9.96 µM), an MIC50 (Streptococcus pneumoniae [6]) of 0.25 µg/mL (≈ 0.623 µM) and an MIC90 (Streptococcus pneumoniae [6]) of 0.5 µg/mL (≈ 1.25 µM). The MIC (Streptococcus pyogenes [7]) was 0.25 µg/mL (≈ 0.623 µM), the MIC50 (Streptococcus pyogenes [8]) was 0.25 µg/mL (≈ 0.623 µM) and the MIC90 (Streptococcus pyogenes [8]) was 0.25 µg/mL (≈ 0.623 µM). For the same compound, the MIC (Streptococcus pneumoniae [9]) was 0.25 µg/mL (≈ 0.623 µM), the MIC50 (Streptococcus pyogenes [10]) was 0.25 µg/mL (≈ 0.623 µM) and the MIC90 (Streptococcus pyogenes [10]) was 0.25 µg/mL (≈ 0.623 µM). It also gave an MIC50 (Streptococcus pyogenes [11]) of 0.25 µg/mL (≈ 0.623 µM), an MIC90 (Streptococcus pyogenes [11]) of 0.25 µg/mL (≈ 0.623 µM) and an MIC (Streptococcus pneumoniae [12]) of 0.25 µg/mL (≈ 0.623 µM). It also gave an MIC50 (Streptococcus pyogenes [13]) of 0.25 µg/mL (≈ 0.623 µM) and an MIC90 (Streptococcus pyogenes [13]) of 0.25 µg/mL (≈ 0.623 µM).
Compound CC1(C)S[C@@H]2[C@H](NC(=O)Cc3ccccc3)C(=O)N2[C@H]1C(=O)O [PENICILLIN G] has an MIC50 (Streptococcus pneumoniae [14]) of 0.5 µg/mL (≈ 1.5 µM), an MIC90 (Streptococcus pneumoniae [14]) of 1 µg/mL (≈ 2.99 µM) and an MIC50 (Streptococcus pneumoniae [1]) of 0.03 µg/mL (≈ 0.0897 µM). For the same compound, the MIC90 (Streptococcus pneumoniae [1]) was 0.06 µg/mL (≈ 0.179 µM), the MIC50 (Streptococcus pyogenes [2]) was 0.015 µg/mL (≈ 0.0449 µM) and the MIC90 (Streptococcus pyogenes [2]) was 0.015 µg/mL (≈ 0.0449 µM). For the same compound, the MIC50 (Streptococcus pneumoniae [3]) was 1 µg/mL (≈ 2.99 µM), the MIC90 (Streptococcus pneumoniae [3]) was 4 µg/mL (≈ 12 µM) and the MIC50 (Streptococcus pyogenes [15]) was 0.015 µg/mL (≈ 0.0449 µM). It also gave an MIC90 (Streptococcus pyogenes [15]) of 0.03 µg/mL (≈ 0.0897 µM), an MIC50 (Streptococcus pneumoniae [16]) of 2 µg/mL (≈ 5.98 µM) and an MIC90 (Streptococcus pneumoniae [16]) of 4 µg/mL (≈ 12 µM). The MIC50 (Streptococcus pneumoniae [17]) was 2 µg/mL (≈ 5.98 µM), the MIC90 (Streptococcus pneumoniae [17]) was 4 µg/mL (≈ 12 µM) and the MIC50 (Streptococcus pneumoniae [18]) was 1 µg/mL (≈ 2.99 µM). The MIC90 (Streptococcus pneumoniae [18]) was 2 µg/mL (≈ 5.98 µM), the MIC50 (Streptococcus pneumoniae [19]) was 1 µg/mL (≈ 2.99 µM) and the MIC90 (Streptococcus pneumoniae [19]) was 4 µg/mL (≈ 12 µM). The MIC50 (Streptococcus pneumoniae [4]) was 1 µg/mL (≈ 2.99 µM), the MIC90 (Streptococcus pneumoniae [4]) was 4 µg/mL (≈ 12 µM) and the MIC50 (Streptococcus pneumoniae [5]) was 0.25 µg/mL (≈ 0.748 µM). It also gave an MIC90 (Streptococcus pneumoniae [5]) of 4 µg/mL (≈ 12 µM), an MIC50 (Streptococcus pneumoniae [20]) of 0.125 µg/mL (≈ 0.374 µM) and an MIC90 (Streptococcus pneumoniae [20]) of 4 µg/mL (≈ 12 µM). For the same compound, the MIC50 (Streptococcus pneumoniae [6]) was 0.125 µg/mL (≈ 0.374 µM), the MIC90 (Streptococcus pneumoniae [6]) was 4 µg/mL (≈ 12 µM) and the MIC (Streptococcus pyogenes [7]) was 0.015 µg/mL (≈ 0.0449 µM). It also gave an MIC50 (Streptococcus pyogenes [8]) of 0.015 µg/mL (≈ 0.0449 µM), an MIC90 (Streptococcus pyogenes [8]) of 0.015 µg/mL (≈ 0.0449 µM) and an MIC (Streptococcus pneumoniae [9]) of 0.03 µg/mL (≈ 0.0897 µM). The MIC50 (Streptococcus pyogenes [10]) was 0.015 µg/mL (≈ 0.0449 µM), the MIC90 (Streptococcus pyogenes [10]) was 0.015 µg/mL (≈ 0.0449 µM) and the MIC50 (Streptococcus pyogenes [11]) was 0.015 µg/mL (≈ 0.0449 µM). The MIC90 (Streptococcus pyogenes [11]) was 0.015 µg/mL (≈ 0.0449 µM), the MIC (Streptococcus pneumoniae [12]) was 0.015 µg/mL (≈ 0.0449 µM) and the MIC50 (Streptococcus pneumoniae [21]) was 4 µg/mL (≈ 12 µM). The MIC90 (Streptococcus pneumoniae [21]) was 16 µg/mL (≈ 47.8 µM), the MIC50 (Streptococcus pyogenes [13]) was 0.015 µg/mL (≈ 0.0449 µM) and the MIC90 (Streptococcus pyogenes [13]) was 0.015 µg/mL (≈ 0.0449 µM). The MIC50 (Streptococcus pneumoniae [22]) was 4 µg/mL (≈ 12 µM), the MIC90 (Streptococcus pneumoniae [22]) was 8 µg/mL (≈ 23.9 µM) and the MIC50 (Streptococcus pneumoniae [23]) was 4 µg/mL (≈ 12 µM). For the same compound, the MIC90 (Streptococcus pneumoniae [23]) was 16 µg/mL (≈ 47.8 µM), the MIC50 (Streptococcus pyogenes [24]) was 0.015 µg/mL (≈ 0.0449 µM) and the MIC90 (Streptococcus pyogenes [24]) was 0.03 µg/mL (≈ 0.0897 µM).
